Measurements: PMC7864382 (Clinical cancer research : an official journal of the …, 2020)
Values joined by “and” are separate entries in the source; they are usually repeats but may differ in a detail not shown here. Identical values can stand only once. Like-named read-outs stand apart in the source and are kept apart here.

Experiments:
[1] = system: patients with advanced solid tumors
[2] = system: pS6RP, p4EBP1, survivin in MDA-MB-468 and HCC1937 cells; experiment: Immunoblotting of mTOR pathway effectors and survivin; type: cell-based, Human; conditions: immunoblot, 50 nmol/L at 24 hours, 100 nmol/L at 72 hours; for pS6RP (mTOR pathway effector) level: alisertib-sensitive and -resistant TNBC cell lines
In short: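 Cells were seeded in 6-well plates for 24 h, then exposed to test compounds at 50 nmol/L for 24 h or 100 nmol/L for 72 h, alone or combined. Cells were harvested with trypsin/EDTA and lysed. 50 µg protein was run on 4–12% Bis-Tris gels and transferred to nitrocellulose. Primary antibodies (S6RP, pS6RP, 4EBP1, p4EBP1, survivin, α-tubulin) were used at 1:1,000 overnight, with DyLight secondaries and infrared imaging.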

CAL51 FUCCI cells = experiment: FUCCI cell-cycle analysis and relative growth; type: cell-based, Human; conditions: 100 nmol/L each, 0 to 96 hours
In short: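 CAL51 cells transduced with the FUCCI biosensor (G1 red, S/G2–M green) were plated and treated with each test compound at 100 nmol/L, alone or combined. Live-cell fluorescence microscopy in an environmentally controlled chamber ran from 0 to 96 h. Relative growth came from time-lapse image growth curves. Combination was compared with single agents at 72 and 96 h.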

[3] = Phase I trial pharmacokinetics in human plasma; type: in vivo
CU_TNBC_004 PDX model [4] = experiment: Tumor growth inhibition in TNBC PDX model CU_TNBC_004; type: in vivo, mouse; conditions: CU_TNBC_004 (alisertib-resistant); TAK-228 0.5 mg/kg daily, alisertib 30 mg/kg daily, p.o.; vs vehicle
In short: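 Tumor sections were implanted subcutaneously into both flanks by 12-gauge trocar. At an average of 150–300 mm³, mice were randomized to four arms: vehicle, 0.5 mg/kg daily, 30 mg/kg daily, or both combined, all by oral gavage. Caliper measurements and body weights were taken twice weekly; volume = length × width² × 0.52. TGI = [1 − (mean final treated volume/mean final vehicle volume)] × 100.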

CU_TNBC_004 PDX model [5] = experiment: SA-β-gal staining and H&E of PDX tumors; type: in vivo, mouse
In short: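 PDX tumors were grown subcutaneously in both flanks. At 150–300 mm³ mice were randomized to vehicle, 0.5 mg/kg daily, 30 mg/kg daily, or combination by oral gavage. Tumors were OCT-embedded, frozen in liquid nitrogen, and cryosectioned. Slides were fixed and stained for SA-β-gal activity at pH 6.0. Matched H&E slides were reviewed by a pathologist to confirm tumor cells. Images were taken at 40×.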

CU_TNBC_004 PDX model [6] = experiment: Immunofluorescence; type: in vivo, mouse; conditions: CU_TNBC_004 tumors
In short: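 PDX tumor pieces were implanted subcutaneously by trocar into both flanks. At 150–300 mm³ mice were randomized to vehicle, 0.5 mg/kg daily, 30 mg/kg daily, or combination, all by oral gavage. Frozen OCT tumor sections were fixed and blocked (1% BSA/PBS, 1 h, 37°C), then stained with BAX and DR5 primaries and Alexa Fluor 488/555 secondaries (1 h, 37°C). DAPI counterstain was followed by confocal imaging at 60×.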

CU_TNBC_007 PDX model = experiment: Tumor growth inhibition in TNBC PDX model CU_TNBC_007; type: in vivo, mouse; conditions: TAK-228 0.5 mg/kg daily, alisertib 30 mg/kg daily, vs vehicle
In short: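 PDX tumor sections were implanted subcutaneously via 12-gauge trocar into both flanks. At a mean of 150–300 mm³ mice were randomized to four arms: vehicle, 0.5 mg/kg daily, 30 mg/kg daily, or combination, all given by oral gavage. Calipers were read twice weekly and volume = length × width² × 0.52. TGI = [1 − (mean final treated volume / mean final vehicle volume)] × 100.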

TNBC patients = conditions: alisertib monotherapy, 14 TNBC patients, phase II trial; cited from earlier work
[7] = human; ref earlier clinical trials; cited from earlier work
[8] = system: patients with ER+/HER2− metastatic breast cancer; conditions: cited from earlier work
[9] = human, plasma, oral, 1 mg, TAK-228 combo dose with alisertib, 1 mg cohort
[10] = human, plasma, oral, 1 mg, TAK-228 run-in dose (single agent), 1 mg cohort
[11] = human, plasma, oral, 3 mg, TAK-228 run-in dose (single agent), 3 mg cohort
[12] = single-agent alisertib, standard dosing schedule

CC(C)n1nc(-c2ccc3oc(N)nc3c2)c2c(N)ncnc21 [TAK-228]
Patients with adverse effects at least possibly related to the drug ([1]; 18 patients, combination treatment): 72%
Most common toxicities attributed to the drug(s) ([1]; attribution to TAK-228 alone, alisertib alone or both drugs): Rash
Dose reduction of the drug required ([1]; combination treatment, all dose levels): 3 patients
MTD / RP2D of TAK-228 in combination with alisertib ([1]; daily, continuous dosing, oral): 2 mg
p4EBP1 level [2]: decrease
survivin (antiapoptotic protein) level [2]: decrease
pS6RP (mTOR pathway effector) level [2]: decrease
Cell-cycle status (FUCCI) (CAL51 FUCCI cells): continued progression through the cell cycle
half-life ([3]; TAK-228 combo dose with alisertib, 2 mg cohort): 6.0 ± 2.1 h
AUC [3, 9]: 47.4 ± 13.8 ng·h/mL
AUC [3, 10]: 46.7 ± 13.1 ng·h/mL
Cmax [3, 9]: 8.6 ± 4.2 ng/mL
Cmax [3, 10]: 7.7 ± 2.6 ng/mL
Cmax ([3]; human, plasma, oral, 2 mg, TAK-228 combo dose with alisertib, 2 mg cohort): 24.7 ± 13.6 ng/mL
Cmax ([3]; human, plasma, oral, 2 mg, TAK-228 run-in dose (single agent), 2 mg cohort): 24.2 ± 8.8 ng/mL
AUC [3, 11]: 154 ± 110 ng·h/mL
Cmax [3, 11]: 25.7 ± 9.4 ng/mL
Tmax ([3]; human, plasma, oral, 3 mg, Tmax, TAK-228 run-in dose (single agent), 3 mg cohort): 1.3 ± 1.1 h
TGI (CU_TNBC_004 PDX model [4]): 54.47% and 54.5%
Senescent cells by SA-β-gal staining (CU_TNBC_004 PDX model [5]): not observed
cytoplasmic BAX (CU_TNBC_004 PDX model [6]): increase
TGI (CU_TNBC_007 PDX model): 30.73% and 30.7%

COc1cc(Nc2ncc3c(n2)-c2ccc(Cl)cc2C(c2c(F)cccc2OC)=NC3)ccc1C(=O)O [alisertib]
MTD / RP2D of alisertib in combination with TAK-228 ([1]; b.i.d. days 1 to 7 of a 21-day cycle, oral): 30 mg
Most common toxicities attributed to the drug(s) ([1]; in vivo): neutropenia and fatigue
survivin (antiapoptotic protein) level [2]: increase
pS6RP (mTOR pathway effector) level [2]: increase
median progression-free survival (TNBC patients): 1.5 months
Cell-cycle status (FUCCI) (CAL51 FUCCI cells): continued progression through the cell cycle
TGI (CU_TNBC_004 PDX model [4]): 35.09% and 35.1%
half-life [7]: approximately 20 hours
Senescent cells by SA-β-gal staining (CU_TNBC_004 PDX model [5]): scattered senescent cells
grade ≥3 neutropenia or stomatitis ([8]; intermittent alisertib schedule in combination with fulvestrant): no grade ≥3 neutropenia or stomatitis
grade 3 to 4 neutropenia [8, 12]: 57%
grade 3 to 4 stomatitis [8, 12]: 15%
TGI (CU_TNBC_007 PDX model): 51.74% and 51.7%
